ChEMBL document CHEMBL4689842, “EUbOPEN Chemogenomics Library wave 1” (2021)
Values joined by “and” are separate entries in the source; they are usually repeats but may differ in a detail not shown here. Equal values may be shown once.

Tested on: HEK-293T
Assay: Multiplex assay against HEK293T;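 as to Population Tubulin-Different-Phenotype (%): share of the cells with healthy nuclei that show this phenotype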
Format: toxicity, cell-based
Conditions: human
Summary of the method: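 With compound added, live cells were imaged on a CQ1 microscope at 37°C and 5% CO2; staining with Hoechst33342, BioTracker Green Microtubule Cytoskeleton Dye, MitoTracker Red and Annexin V Alexa Fluor 680 had been done at seeding. The CellPathfinder machine-learning gating scheme split cells into Hoechst high-intensity objects or normal cells, normal cells into healthy, pyknosed or fragmented nuclei, and pyknosed cells into mitotic or apoptotic. The tubulin, mitochondrial-mass and membrane-permeability phenotypes are per cents of healthy-nucleus cells.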

[1] = 12 h, 1 µM, compound concentration 1 uM, replicate 1
[2] = 12 h, 1 µM, compound concentration 1 uM, replicate 2
[3] = 12 h, 10 µM, compound concentration 10 uM, replicate 1
[4] = 12 h, 10 µM, compound concentration 10 uM, replicate 2
[5] = 24 h, 1 µM, compound concentration 1 uM, replicate 1
[6] = 24 h, 1 µM, compound concentration 1 uM, replicate 2
[7] = 24 h, 10 µM, compound concentration 10 uM, replicate 1
[8] = 24 h, 10 µM, compound concentration 10 uM, replicate 2
[9] = 48 h, 1 µM, compound concentration 1 uM, replicate 1
[10] = 48 h, 1 µM, compound concentration 1 uM, replicate 2
[11] = 48 h, 10 µM, compound concentration 10 uM, replicate 1
[12] = 48 h, 10 µM, compound concentration 10 uM, replicate 2

Compound: Nc1c(C(=O)NCc2ccc(C(=O)NCCCC3CCCCC3)cc2)cnn1-c1ccccc1 [SR-318]
- Population Apoptotic (%) [1]: 38% and 53% and 33%
- Population Fragmented Nuclei (%) [1]: 11% and 10%
- Population Healthy Nuclei (%) [1]: 45% and 28% and 41%
- Population Hoechst High Intensity Objects (%) [1]: 13% and 14% and 11%
- Population Membrane Permeable-Phenotype (%) [1]: 1%
- Population Mitochondria Different-Phenotype (%) [1]: 68% and 75% and 77%
- Population Mitotic Cells (%) [1]: 61% and 46% and 66%
- Population Normal (%) [1]: 86% and 85% and 88%
- Population Pyknosed Nuclei (%) [1]: 45% and 60% and 48%
- Population Tubulin-Different-Phenotype (%) [1]: 37% and 47% and 50%
- Total Cell Count [1]: 564 and 341 and 583
- Population Apoptotic (%) [2]: 8% and 14% and 10%
- Population Fragmented Nuclei (%) [2]: 9% and 6%
- Population Healthy Nuclei (%) [2]: 39% and 42% and 51%
- Population Hoechst High Intensity Objects (%) [2]: 4% and 5% and 2%
- Population Membrane Permeable-Phenotype (%) [2]: 8% and 6% and 4%
- Population Mitochondria Different-Phenotype (%) [2]: 22% and 14% and 17%
- Population Mitotic Cells (%) [2]: 91% and 85% and 89%
- Population Normal (%) [2]: 95% and 94% and 97%
- Population Pyknosed Nuclei (%) [2]: 51% and 47% and 41%
- Population Tubulin-Different-Phenotype (%) [2]: 18% and 20% and 15%
- Total Cell Count [2]: 208 and 203 and 249
- Population Apoptotic (%) [3]: 43% and 67% and 60%
- Population Fragmented Nuclei (%) [3]: 13% and 17% and 12%
- Population Healthy Nuclei (%) [3]: 21% and 14% and 18%
- Population Hoechst High Intensity Objects (%) [3]: 16% and 13% and 15%
- Population Membrane Permeable-Phenotype (%) [3]: 5% and 2% and 1%
- Population Mitochondria Different-Phenotype (%) [3]: 97% and 100% and 94%
- Population Mitotic Cells (%) [3]: 56% and 32% and 39%
- Population Normal (%) [3]: 83% and 86% and 84%
- Population Pyknosed Nuclei (%) [3]: 64% and 68%
- Population Tubulin-Different-Phenotype (%) [3]: 90% and 89% and 92%
- Total Cell Count [3]: 492 and 305 and 342
- Population Apoptotic (%) [4]: 42% and 40% and 53%
- Population Fragmented Nuclei (%) [4]: 2% and 5%
- Population Healthy Nuclei (%) [4]: 31% and 23%
- Population Hoechst High Intensity Objects (%) [4]: 6% and 3%
- Population Membrane Permeable-Phenotype (%) [4]: 7% and 4%
- Population Mitochondria Different-Phenotype (%) [4]: 82% and 78% and 79%
- Population Mitotic Cells (%) [4]: 57% and 59% and 46%
- Population Normal (%) [4]: 93% and 96%
- Population Pyknosed Nuclei (%) [4]: 66% and 62% and 70%
- Population Tubulin-Different-Phenotype (%) [4]: 78% and 84%
- Total Cell Count [4]: 272 and 248 and 191
- Population Apoptotic (%) [5]: 42% and 41% and 52%
- Population Fragmented Nuclei (%) [5]: 12% and 10% and 16%
- Population Healthy Nuclei (%) [5]: 40% and 46% and 27%
- Population Hoechst High Intensity Objects (%) [5]: 15% and 12%
- Population Membrane Permeable-Phenotype (%) [5]: 3% and 1% and 5%
- Population Mitochondria Different-Phenotype (%) [5]: 71% and 56% and 69%
- Population Mitotic Cells (%) [5]: 57% and 58% and 47%
- Population Normal (%) [5]: 84% and 87%
- Population Pyknosed Nuclei (%) [5]: 46% and 43% and 55%
- Population Tubulin-Different-Phenotype (%) [5]: 48% and 34% and 54%
- Total Cell Count [5]: 634 and 591 and 363
- Population Apoptotic (%) [6]: 11% and 13% and 5%
- Population Fragmented Nuclei (%) [6]: 5% and 9% and 6%
- Population Healthy Nuclei (%) [6]: 64% and 62% and 70%
- Population Hoechst High Intensity Objects (%) [6]: 2%
- Population Membrane Permeable-Phenotype (%) [6]: 7%
- Population Mitochondria Different-Phenotype (%) [6]: 14% and 23% and 18%
- Population Mitotic Cells (%) [6]: 88% and 86% and 94%
- Population Normal (%) [6]: 97%
- Population Pyknosed Nuclei (%) [6]: 30% and 27% and 22%
- Population Tubulin-Different-Phenotype (%) [6]: 22% and 26% and 15%
- Total Cell Count [6]: 245 and 241 and 330
- Population Apoptotic (%) [7]: 50% and 60% and 64%
- Population Fragmented Nuclei (%) [7]: 18% and 20%
- Population Healthy Nuclei (%) [7]: 22% and 16% and 17%
- Population Hoechst High Intensity Objects (%) [7]: 19% and 15% and 14%
- Population Membrane Permeable-Phenotype (%) [7]: 0%
- Population Mitochondria Different-Phenotype (%) [7]: 98% and 97% and 96%
- Population Mitotic Cells (%) [7]: 49% and 39% and 35%
- Population Normal (%) [7]: 80% and 84% and 85%
- Population Pyknosed Nuclei (%) [7]: 58% and 63% and 61%
- Population Tubulin-Different-Phenotype (%) [7]: 94% and 86% and 90%
- Total Cell Count [7]: 489 and 314 and 331
- Population Apoptotic (%) [8]: 61% and 57% and 59%
- Population Fragmented Nuclei (%) [8]: 6% and 3%
- Population Healthy Nuclei (%) [8]: 42% and 47% and 50%
- Population Hoechst High Intensity Objects (%) [8]: 4% and 5%
- Population Membrane Permeable-Phenotype (%) [8]: 3% and 1% and 2%
- Population Mitochondria Different-Phenotype (%) [8]: 90% and 89% and 87%
- Population Mitotic Cells (%) [8]: 38% and 42% and 40%
- Population Normal (%) [8]: 95% and 94%
- Population Pyknosed Nuclei (%) [8]: 50% and 49% and 46%
- Population Tubulin-Different-Phenotype (%) [8]: 93%
- Total Cell Count [8]: 222 and 291 and 281
- Population Apoptotic (%) [9]: 50% and 32% and 31%
- Population Fragmented Nuclei (%) [9]: 17% and 13% and 15%
- Population Healthy Nuclei (%) [9]: 35% and 64% and 52%
- Population Hoechst High Intensity Objects (%) [9]: 15% and 9% and 12%
- Population Membrane Permeable-Phenotype (%) [9]: 0%
- Population Mitochondria Different-Phenotype (%) [9]: 46% and 27% and 47%
- Population Mitotic Cells (%) [9]: 50% and 67% and 68%
- Population Normal (%) [9]: 84% and 90% and 87%
- Population Pyknosed Nuclei (%) [9]: 46% and 21% and 32%
- Population Tubulin-Different-Phenotype (%) [9]: 28% and 25% and 40%
- Total Cell Count [9]: 384 and 851 and 794
- Population Apoptotic (%) [10]: 20% and 10% and 15%
- Population Fragmented Nuclei (%) [10]: 7% and 9% and 3%
- Population Healthy Nuclei (%) [10]: 82% and 81%
- Population Hoechst High Intensity Objects (%) [10]: 4%
- Population Membrane Permeable-Phenotype (%) [10]: 3% and 1%
- Population Mitochondria Different-Phenotype (%) [10]: 9% and 7% and 13%
- Population Mitotic Cells (%) [10]: 79% and 89% and 84%
- Population Normal (%) [10]: 95%
- Population Pyknosed Nuclei (%) [10]: 10% and 9% and 15%
- Population Tubulin-Different-Phenotype (%) [10]: 24% and 17% and 22%
- Total Cell Count [10]: 386 and 610 and 321
- Population Apoptotic (%) [11]: 68% and 72% and 52%
- Population Fragmented Nuclei (%) [11]: 28% and 25%
- Population Healthy Nuclei (%) [11]: 22% and 19% and 26%
- Population Hoechst High Intensity Objects (%) [11]: 13% and 18% and 16%
- Population Membrane Permeable-Phenotype (%) [11]: 0%
- Population Mitochondria Different-Phenotype (%) [11]: 98% and 96% and 95%
- Population Mitotic Cells (%) [11]: 31% and 27% and 47%
- Population Normal (%) [11]: 86% and 81% and 84%
- Population Pyknosed Nuclei (%) [11]: 48% and 55%
- Population Tubulin-Different-Phenotype (%) [11]: 98% and 94% and 82%
- Total Cell Count [11]: 329 and 319 and 500
- Population Apoptotic (%) [12]: 66%
- Population Fragmented Nuclei (%) [12]: 5% and 7% and 8%
- Population Healthy Nuclei (%) [12]: 69% and 65% and 61%
- Population Hoechst High Intensity Objects (%) [12]: 3% and 6%
- Population Membrane Permeable-Phenotype (%) [12]: 2% and 1%
- Population Mitochondria Different-Phenotype (%) [12]: 85% and 90% and 93%
- Population Mitotic Cells (%) [12]: 33%
- Population Normal (%) [12]: 96% and 93%
- Population Pyknosed Nuclei (%) [12]: 25% and 26% and 30%
- Population Tubulin-Different-Phenotype (%) [12]: 95%
- Total Cell Count [12]: 373 and 318 and 253
